In ChEMBL document CHEMBL2384985 (Bioorg Med Chem Lett, 2013):
Active and inactive are the calls of the source. No cut-off for these calls is given here.

Tests used:
[1] = tested on: Embryonic stem cell; test: Induction of cardiomyogenic activity in human embryonic stem cells assessed as cell growth at 5 uM measured on day 15 by FACS analysis; assay type: functional, cell-based
[2] = (§1) Induction of cardiomyogenic activity in human embryonic stem cells assessed as cardiomyocyte yield at 5 uM measured on day 15 by FACS analysis relative to control; assay type: functional, Embryonic stem cell
Summary of the method: (§2)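 Nkx2.5eGFP/w transgenic hESC line (eGFP driven by cardiac progenitor marker Nkx2.5). Compound present from Day 0, the day of embryoid body formation, to Day 8. On Day 15 EBs were dissociated to single cells for FACS. Nkx2.5 was read as GFP expression, and α-MHC by MF20 primary antibody with FITC-conjugated secondary.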

[3] = tested on: Embryonic stem cell; test: Induction of cardiomyogenic activity in human embryonic stem cells assessed as cardiomyocyte yield at 1 to 5 uM measured on day 15 by FACS analysis; assay type: functional, cell-based; summary of the method: as §2
[4] = tested on: Embryonic stem cell; test: Induction of cardiomyogenic activity in human embryonic stem cells assessed as cardiomyocyte yield at 5 to 15 uM measured on day 15 by FACS analysis; assay type: functional, cell-based; summary of the method: as §2
[5] = tested on: Embryonic stem cell; test: as §1; assay type: functional; summary of the method: as §2
[6] = tested on: Embryonic stem cell; test: Induction of cardiomyogenic activity in human embryonic stem cells assessed as cardiomyocyte yield at 2 to 5 uM measured on day 15 by FACS analysis; assay type: functional, cell-based; summary of the method: as §2
[7] = Reduction of cardiomyogenic activity in human embryonic stem cells assessed as cardiomyocyte yield at 5 uM measured on day 15 by FACS analysis relative to control; assay type: functional, Embryonic stem cell; summary of the method: as §2
[8] = tested on: Embryonic stem cell; test: Induction of cardiomyogenic activity in human embryonic stem cells assessed as cardiomyocyte yield at 5 to 100 uM measured on day 15 by FACS analysis; assay type: functional, cell-based; summary of the method: as §2

For `C[S+]([O-])c1ccc(-c2nc(-c3ccc(F)cc3)c(-c3ccncc3)[nH]2)cc1` (stereo not given), the Activity [1] was “Active”.
For `Cc1cccc(-c2nc(-c3ccc([S+](C)[O-])cc3)[nH]c2-c2ccncc2)c1` (stereo not given), the Activity [1] was “Active” and the Ratio [2] was 5.
In the case of `Cc1cccc(-c2nc(-c3ccccc3F)[nH]c2-c2ccncc2)c1`, the Activity [3] is reported as “inactive”.
For `Cc1cccc(-c2nc(-c3ccc([S+](C)[O-])cc3)[nH]c2C2=CCOCC2)c1` (stereo not given), the Activity [4] was “inactive” and the Activity [5] was “Active”.
For `Cc1cccc(-c2nc(-c3ccc(O)cc3)[nH]c2-c2ccncc2)c1`, the Activity [6] was “inactive”.
For `Cc1cccc(-c2nc(-c3c(F)cccc3F)[nH]c2-c2ccncc2)c1`, the Activity [3] was “inactive”.
For `C[S+]([O-])c1ccc(-c2nc(-c3ccc(F)cc3)c(C3=CCOCC3)[nH]2)cc1` (stereo not given), the Ratio [7] was 2 and the Activity [8] was “inactive”.
